Laboratory results published in ChEMBL document CHEMBL1142722, “Discovery and selection of TMC114, a next generation HIV-1 protease inhibitor” (J Med Chem, 2005).

Key:
[1] = system: Human immunodeficiency virus 1; test: Effective concentration against PI-Resistant HIV strain (M1); assay type: functional, organism-based
Procedure, shortened: (§1)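 MTT cytopathic-effect assay in MT-4 cells infected with recombinant HIV carrying clinical-isolate-derived protease and RT sequences in an HXB2-derived backbone. Inoculum 200-250 CCID50/well, 30 000 cells/well, compound over a concentration range. Incubation 5 days at 37 °C, 5% CO2. […] Cytotoxicity run in parallel on mock-infected cells.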

[2] = system: Human immunodeficiency virus 1; test: Effective concentration against PI-Resistant HIV strain (M2); assay type: functional, organism-based; conditions: for EC50: Human immunodeficiency virus 1; procedure, shortened: as §1
[3] = system: Human immunodeficiency virus 1; test: Effective concentration against PI-Resistant HIV strain (M3); assay type: functional, organism-based; conditions: for EC50: Human immunodeficiency virus 1; procedure, shortened: as §1
[4] = system: Human immunodeficiency virus 1; test: Effective concentration against PI-Resistant HIV strain (M4); assay type: functional, organism-based; conditions: for EC50: Human immunodeficiency virus 1; procedure, shortened: as §1
[5] = system: Human immunodeficiency virus 1; test: Effective concentration against PI-Resistant HIV strain (M5); assay type: functional, organism-based; conditions: for EC50: Human immunodeficiency virus 1; procedure, shortened: as §1
[6] = system: Human immunodeficiency virus 1; test: Effective concentration of against HIV Wild Type (IIIB) strain; assay type: functional, organism-based; conditions: for EC50: Human immunodeficiency virus 1
Procedure, shortened: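 Wild-type HIV-1 IIIB was tested in MT-4 cells by MTT colorimetric CPE assay. Compound was serially diluted, with virus at 200-250 CCID50/well and 30 000 cells/well. […] Mock-infected cultures were run in parallel for cytotoxicity.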

[7] = system: Human immunodeficiency virus 1; test: Effective concentration as average activity on mutant HIV panel (AVMUT); assay type: functional, organism-based; conditions: for EC50: Human immunodeficiency virus 1
Procedure, shortened: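 Mean pEC50 across the panel of PI-resistant recombinant clinical-isolate strains. Each strain was tested by MTT CPE assay in MT-4 cells at 200-250 CCID50/well and 30 000 cells/well, read after 5 days at 37 °C, 5% CO2.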

[8] = Percentage of remaining compound after 30 min incubation in dog liver microsomes was determined as metabolic stability; assay type: ADME, Canis lupus familiaris, Microsome; conditions: read-out: Remaining compound
Procedure, shortened: (§2)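 Compound incubated with rat, dog or human liver microsomes for 30 min at 37 °C. Residual parent compound in the reaction mixture was measured directly by LC-MS and expressed as % remaining.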

[9] = Percentage of remaining compound after 30 min incubation in rat liver microsomes was determined as metabolic stability; assay type: ADME, Microsome; conditions: read-out: Remaining compound; procedure, shortened: as §2
[10] = Percentage of remaining compound after 30 min incubation in human liver microsomes was determined as metabolic stability; assay type: ADME, Microsome; conditions: read-out: Remaining compound; procedure, shortened: as §2
[11] = Half-life in dog after 80 mg/kg oral administration; assay type: ADME, organism-based, Canis lupus familiaris; set-up: dose 80 mg/kg, route oral; conditions: in vivo
Procedure, shortened: (§3)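 Single oral dose of 80 mg/kg given to dogs as a PEG400 solution. Plasma exposure parameters are reported as the mean of four measurements, with the standard deviation in parentheses.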

[12] = Area under concentration time curve value in dog after 80 mg/kg oral administration; assay type: ADME, organism-based, Canis lupus familiaris; set-up: dose 80 mg/kg, route oral; conditions: in vivo; procedure, shortened: as §3
[13] = Maximum plasma concentration in dog after 80 mg/kg oral administration; assay type: ADME, organism-based, Canis lupus familiaris; set-up: dose 80 mg/kg, route oral; procedure, shortened: as §3
[14] = Time to reach maximum concentration in dog after 80 mg/kg oral administration; assay type: ADME, organism-based, Canis lupus familiaris; set-up: dose 80 mg/kg, route oral; conditions: in vivo; procedure, shortened: as §3

SMILES	EC50 [1] [nM]	EC50 [2] [nM]	EC50 [3] [nM]	EC50 [4] [nM]	EC50 [5] [nM]	EC50 [6] [nM]	EC50 [7] [nM]	remaining at 0.5 h [8] [%]	remaining at 0.5 h [9] [%]	remaining at 0.5 h [10] [%]	half-life [11] [h]	AUC last [12] [ng·h/mL]	Cmax [13] [ng/mL]	Tmax [14] [h]	Log EC50 [2]	Log EC50 [3]	Log EC50 [4]	Log EC50 [5]	Log EC50 [6]	Log EC50 [7]
CC(C)CN(C[C@@H](O)[C@H](Cc1ccccc1)NC(=O)O[C@H]1CCOC1)S(=O)(=O)c1ccc(N)cc1	741	204	195	170	741	37.2	324	81	83	116	–	–	–	–	–	–	–	–	–	–
CC(C)CN(C[C@@H](O)[C@H](Cc1ccccc1)NC(=O)O[C@@H]1CO[C@@H]2OCC[C@@H]21)S(=O)(=O)c1ccc(N)cc1	37.2	60.3	21.4	21.4	26.3	10.7	30.9	–	–	–	–	–	–	–	–	–	–	–	–	–
CC(C)CN(C[C@@H](O)[C@H](Cc1ccccc1)NC(=O)O[C@H]1CO[C@H]2OCC[C@H]21)S(=O)(=O)c1ccc([N+](=O)[O-])cc1	33.9	29.5	4.57	21.9	45.7	2.45	21.4	–	–	–	–	–	–	–	–	–	–	–	–	–
CC(C)CN(C[C@@H](O)[C@H](Cc1ccccc1)NC(=O)O[C@H]1CO[C@H]2OCC[C@H]21)S(=O)(=O)c1cccc(N)c1	759	47.9	28.2	26.3	26.3	4.37	42.7	–	–	–	–	–	–	–	–	–	–	–	–	–
CC(C)CN(C[C@@H](O)[C@H](Cc1ccccc1)NC(=O)O[C@H]1CO[C@H]2OCC[C@H]21)S(=O)(=O)c1ccc(CN)cc1	7.59	15.8	6.03	6.61	5.62	7.08	7.76	–	–	–	–	–	–	–	–	–	–	–	–	–
CC(C)CN(C[C@@H](O)[C@H](Cc1ccccc1)NC(=O)O[C@H]1CO[C@H]2OCC[C@H]21)S(=O)(=O)c1ccc(O)cc1	23.4	10	6.03	6.03	6.17	6.31	8.71	–	–	–	–	–	–	–	–	–	–	–	–	–
CC(C)CN(C[C@@H](O)[C@H](Cc1ccccc1)NC(=O)O[C@H]1CO[C@H]2OCC[C@H]21)S(=O)(=O)c1ccc2c(c1)OCO2	32.4	6.46	3.47	3.98	4.07	0.617	6.46	53	21	52	2.06	18100	3780	2.5	–	–	–	–	–	–
CC(C)CN(C[C@@H](O)[C@H](Cc1ccccc1)NC(=O)O[C@@H]1CO[C@H]2OCC[C@H]21)S(=O)(=O)c1ccc(N)cc1	759	2240	479	1120	–	240	977	–	–	–	–	–	–	–	–	–	–	–	–	–
CC(C)CN(C[C@@H](O)[C@H](Cc1ccccc1)NC(=O)O[C@H]1CO[C@@H]2OCC[C@@H]21)S(=O)(=O)c1ccc(N)cc1	–	–	–	–	–	309	–	–	–	–	–	–	–	–	–	–	–	–	–	–
CC(C)CN(C[C@@H](O)[C@H](Cc1ccccc1)NC(=O)O[C@H]1CO[C@H]2OCC[C@H]21)S(=O)(=O)c1ccc(I)cc1	33.1	13.8	4.07	5.25	5.01	1.51	8.71	–	–	–	–	–	–	–	–	–	–	–	–	–
CC(=O)c1ccc(S(=O)(=O)N(CC(C)C)C[C@@H](O)[C@H](Cc2ccccc2)NC(=O)O[C@H]2CO[C@H]3OCC[C@H]32)cc1	31.6	15.8	6.03	–	11.7	1.95	13.8	–	–	–	–	–	–	–	–	–	–	–	–	–
CC(C)CN(C[C@@H](O)[C@H](Cc1ccccc1)NC(=O)O[C@H]1CO[C@H]2OCC[C@H]21)S(=O)(=O)c1ccc(C#N)cc1	115	155	39.8	89.1	138	5.25	97.7	–	–	–	–	–	–	–	–	–	–	–	–	–
COc1ccc(S(=O)(=O)N(CC(C)C)C[C@@H](O)[C@H](Cc2ccccc2)NC(=O)O[C@H]2CO[C@H]3OCC[C@H]32)cc1	10.2	6.03	2.24	4.68	2.88	0.589	4.47	11	25	56	1.47	2700	1180	0.6	–	–	–	–	–	–
CC(C)(C)NC(=O)[C@@H]1CN(Cc2cccnc2)CCN1C[C@@H](O)C[C@@H](Cc1ccccc1)C(=O)N[C@H]1c2ccccc2C[C@H]1O	–	–	–	–	–	–	–	85	97	95	–	–	–	–	–	–	–	–	–	–
CC(C)CN(C[C@@H](O)[C@H](Cc1ccccc1)NC(=O)OC1COC2OCCC12)S(=O)(=O)c1ccccc1 (mixture of isomers)	166	135	47.9	41.7	30.9	2.75	67.6	–	–	–	–	–	–	–	–	–	–	–	–	–
Cc1ccc(S(=O)(=O)N(CC(C)C)C[C@@H](O)[C@H](Cc2ccccc2)NC(=O)OC2COC3OCCC23)cc1 (mixture of isomers)	129	107	35.5	38	40.7	5.25	60.3	–	–	–	–	–	–	–	–	–	–	–	–	–
CC(C)CN(C[C@@H](O)[C@H](Cc1ccccc1)NC(=O)O[C@H]1CO[C@H]2OCC[C@H]21)S(=O)(=O)c1ccc(N)cc1 (stereo in doubt; form 1)	–	–	–	–	–	–	–	–	–	–	–	–	–	–	-6.72	-6.76	-6.84	-6.9	-7.36	-6.81
CC(C)CN(C[C@@H](O)[C@H](Cc1ccccc1)NC(=O)O[C@H]1CO[C@H]2OCC[C@H]21)S(=O)(=O)c1ccc(N)cc1 (stereo in doubt; form 2)	5.13	–	–	–	–	–	–	80	92	85	0.781	74100	19100	1	-8.14	-8.14	–	–	-8.39	-8.29
